# Measured values published in ChEMBL document CHEMBL1136028, “Design and synthesis of orally bioavailable inhibitors of inducible nitric oxide synthase. Part 1: synthesis and biological evaluation of dihydropyridin-2-imines” (Bioorg Med Chem Lett, 2002).
# How the values were obtained:
# Nitric oxide synthase 3 = target: T1, Nitric oxide synthase 3 (Homo sapiens, UniProt P29474); test: Inhibition of human endothelial Nitric Oxide Synthase expressed in Sf-21 cells; parameters: species or system Sf21
# T1 sequence (P29474 whole entry): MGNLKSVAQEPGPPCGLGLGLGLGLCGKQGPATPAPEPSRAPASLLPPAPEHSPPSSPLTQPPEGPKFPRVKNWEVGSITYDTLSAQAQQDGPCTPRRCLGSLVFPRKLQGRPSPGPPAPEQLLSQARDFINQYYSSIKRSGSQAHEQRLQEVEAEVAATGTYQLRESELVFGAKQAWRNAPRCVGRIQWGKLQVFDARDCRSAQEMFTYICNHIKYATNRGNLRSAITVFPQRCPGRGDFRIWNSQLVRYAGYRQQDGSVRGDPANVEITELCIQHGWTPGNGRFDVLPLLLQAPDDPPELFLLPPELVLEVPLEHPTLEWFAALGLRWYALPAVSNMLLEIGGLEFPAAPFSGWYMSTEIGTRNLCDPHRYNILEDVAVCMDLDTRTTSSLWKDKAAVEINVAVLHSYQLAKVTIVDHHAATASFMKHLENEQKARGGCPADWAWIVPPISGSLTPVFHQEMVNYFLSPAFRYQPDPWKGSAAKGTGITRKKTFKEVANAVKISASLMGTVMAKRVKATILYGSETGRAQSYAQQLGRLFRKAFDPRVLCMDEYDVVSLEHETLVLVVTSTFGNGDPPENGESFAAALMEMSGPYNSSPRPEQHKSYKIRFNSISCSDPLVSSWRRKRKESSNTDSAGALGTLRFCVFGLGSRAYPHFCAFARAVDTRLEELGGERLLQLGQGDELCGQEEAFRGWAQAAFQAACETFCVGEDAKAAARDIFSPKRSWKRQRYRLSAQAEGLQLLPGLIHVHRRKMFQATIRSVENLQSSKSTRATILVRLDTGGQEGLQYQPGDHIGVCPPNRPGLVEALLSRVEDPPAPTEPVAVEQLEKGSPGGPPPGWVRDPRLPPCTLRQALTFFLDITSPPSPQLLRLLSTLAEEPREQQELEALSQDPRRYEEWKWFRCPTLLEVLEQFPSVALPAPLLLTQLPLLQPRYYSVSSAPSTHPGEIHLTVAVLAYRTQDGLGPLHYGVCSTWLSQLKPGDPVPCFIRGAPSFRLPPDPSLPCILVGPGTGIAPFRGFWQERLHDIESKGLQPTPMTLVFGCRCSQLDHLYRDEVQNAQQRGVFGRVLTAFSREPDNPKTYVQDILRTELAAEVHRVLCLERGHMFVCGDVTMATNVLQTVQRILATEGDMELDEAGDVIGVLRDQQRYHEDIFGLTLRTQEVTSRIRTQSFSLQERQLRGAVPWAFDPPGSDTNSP
# Method in brief: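 Human eNOS was overexpressed in Sf-21 insect cells by infection with baculovirus carrying heNOS cDNA, then partially purified on 2',5'-ADP-Sepharose. Activity was read as [14C]-L-arginine to L-citrulline conversion at several inhibitor and L-arginine levels. Ki and mode of inhibition came from Dixon and Lineweaver–Burk plots.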
# [1] = target: T2, Nitric oxide synthase 3 (Homo sapiens) (UniProt P29474); test: Selectivity was evaluated as the rate of the IC50 values for Endothelial Nitric Oxide Synthase and Inducible nitric oxide synthase
# T2 sequence (whole entry): T1 sequence (P29474 whole entry)
# [2] = target: T3, Nitric oxide synthase, inducible (Homo sapiens, UniProt P35228); test: Concentration required to inhibit Inducible nitric oxide synthase over expressed in A549 cells; format: cell-based
# Method in brief: (§1)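 Human iNOS was induced in A549 cells by LPS plus cytokines (10 ng/mL TNF-a, 5 ng/mL IL-1b, 100 ng/mL interferon-g), then partially purified on 2',5'-ADP-Sepharose. Activity was read as conversion of [14C]-L-arginine to L-citrulline at several inhibitor and L-arginine levels. Ki and mode of inhibition came from Dixon and Lineweaver–Burk plots.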
# [3] = target: T3, Nitric oxide synthase, inducible; test: Concentration required to inhibit human Inducible nitric oxide synthase over expressed in A549 cells; format: cell-based; method in brief: as §1
# [4] = target: Nitric oxide synthase (inducible and endothelial) (Homo sapiens) (UniProt P35228+P29474); test: Selectivity was evaluated as the rate of the IC50 values for heNOS and hiNOS.; format: protein assay
# [5] = target: T4, Nitric oxide synthase, inducible (Mus musculus, UniProt P29477); test: The concentration required for inhibition of Inducible nitric oxide synthase in mouse
# T4 sequence (P29477 whole entry): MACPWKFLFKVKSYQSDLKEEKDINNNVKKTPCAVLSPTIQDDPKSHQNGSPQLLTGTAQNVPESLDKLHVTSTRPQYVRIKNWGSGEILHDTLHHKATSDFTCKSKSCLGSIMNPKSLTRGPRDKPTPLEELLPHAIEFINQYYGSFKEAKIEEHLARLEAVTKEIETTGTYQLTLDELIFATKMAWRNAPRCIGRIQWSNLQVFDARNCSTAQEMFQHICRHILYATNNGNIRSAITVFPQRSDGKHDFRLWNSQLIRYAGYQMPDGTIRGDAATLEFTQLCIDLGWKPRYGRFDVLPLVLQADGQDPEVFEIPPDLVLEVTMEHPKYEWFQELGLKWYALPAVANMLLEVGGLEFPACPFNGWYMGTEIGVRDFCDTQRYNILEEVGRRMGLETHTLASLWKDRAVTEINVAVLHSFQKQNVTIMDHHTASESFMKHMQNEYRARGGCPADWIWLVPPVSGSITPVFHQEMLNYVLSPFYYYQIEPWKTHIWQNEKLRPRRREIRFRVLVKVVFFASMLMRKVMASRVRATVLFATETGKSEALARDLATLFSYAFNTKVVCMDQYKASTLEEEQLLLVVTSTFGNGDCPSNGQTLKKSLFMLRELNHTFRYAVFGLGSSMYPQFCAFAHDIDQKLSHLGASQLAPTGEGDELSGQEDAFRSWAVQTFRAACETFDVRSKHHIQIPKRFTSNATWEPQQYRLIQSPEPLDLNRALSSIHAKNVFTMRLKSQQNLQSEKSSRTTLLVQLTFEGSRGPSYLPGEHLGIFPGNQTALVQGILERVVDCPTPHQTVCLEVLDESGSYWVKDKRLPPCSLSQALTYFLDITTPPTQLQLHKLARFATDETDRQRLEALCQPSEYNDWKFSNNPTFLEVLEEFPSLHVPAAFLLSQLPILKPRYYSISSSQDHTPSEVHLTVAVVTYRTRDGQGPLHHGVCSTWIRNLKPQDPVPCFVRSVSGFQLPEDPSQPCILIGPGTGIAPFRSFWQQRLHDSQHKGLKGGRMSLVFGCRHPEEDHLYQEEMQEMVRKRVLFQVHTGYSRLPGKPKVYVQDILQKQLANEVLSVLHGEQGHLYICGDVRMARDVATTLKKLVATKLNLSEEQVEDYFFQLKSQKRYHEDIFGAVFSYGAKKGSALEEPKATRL
# Method in brief: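 Enzyme was commercially purchased recombinant mouse iNOS, tested for inhibition by the test compounds.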
# Mus musculus [6] = test: The dose required for 50% inhibition of NOx accumulation in mice induced by LPS treatment after subcutaneous administration; format: functional; details: sc, read-out: ID50 (the source's name)
# Mus musculus [7] = test: Maximum tolerated dose (MTD) at which no death was observed within 24 hr after intravenous administration.; format: functional
# Method in brief: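 Normal mice (mouse acute toxicity) given a single intravenous dose of test compound. MTD taken as the maximum dose at which no death was observed within 24 h after injection.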
# [8] = Ratio of MTD/ID50 for NOx accumulation in mice; format: functional
# Method in brief: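 Balb/c mice, 7 weeks old, got LPS 10 mg/kg iv, then test compound or saline sc 3 h later. Plasma was taken from the abdominal aorta at 6 h, and NOx accumulated over 3 h was measured. ID50 is the sc dose halving LPS-induced NOx. MTD is the highest iv dose in normal mice with no death within 24 h. Ratio is MTD/ID50.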
# T3 sequence (P35228 whole entry): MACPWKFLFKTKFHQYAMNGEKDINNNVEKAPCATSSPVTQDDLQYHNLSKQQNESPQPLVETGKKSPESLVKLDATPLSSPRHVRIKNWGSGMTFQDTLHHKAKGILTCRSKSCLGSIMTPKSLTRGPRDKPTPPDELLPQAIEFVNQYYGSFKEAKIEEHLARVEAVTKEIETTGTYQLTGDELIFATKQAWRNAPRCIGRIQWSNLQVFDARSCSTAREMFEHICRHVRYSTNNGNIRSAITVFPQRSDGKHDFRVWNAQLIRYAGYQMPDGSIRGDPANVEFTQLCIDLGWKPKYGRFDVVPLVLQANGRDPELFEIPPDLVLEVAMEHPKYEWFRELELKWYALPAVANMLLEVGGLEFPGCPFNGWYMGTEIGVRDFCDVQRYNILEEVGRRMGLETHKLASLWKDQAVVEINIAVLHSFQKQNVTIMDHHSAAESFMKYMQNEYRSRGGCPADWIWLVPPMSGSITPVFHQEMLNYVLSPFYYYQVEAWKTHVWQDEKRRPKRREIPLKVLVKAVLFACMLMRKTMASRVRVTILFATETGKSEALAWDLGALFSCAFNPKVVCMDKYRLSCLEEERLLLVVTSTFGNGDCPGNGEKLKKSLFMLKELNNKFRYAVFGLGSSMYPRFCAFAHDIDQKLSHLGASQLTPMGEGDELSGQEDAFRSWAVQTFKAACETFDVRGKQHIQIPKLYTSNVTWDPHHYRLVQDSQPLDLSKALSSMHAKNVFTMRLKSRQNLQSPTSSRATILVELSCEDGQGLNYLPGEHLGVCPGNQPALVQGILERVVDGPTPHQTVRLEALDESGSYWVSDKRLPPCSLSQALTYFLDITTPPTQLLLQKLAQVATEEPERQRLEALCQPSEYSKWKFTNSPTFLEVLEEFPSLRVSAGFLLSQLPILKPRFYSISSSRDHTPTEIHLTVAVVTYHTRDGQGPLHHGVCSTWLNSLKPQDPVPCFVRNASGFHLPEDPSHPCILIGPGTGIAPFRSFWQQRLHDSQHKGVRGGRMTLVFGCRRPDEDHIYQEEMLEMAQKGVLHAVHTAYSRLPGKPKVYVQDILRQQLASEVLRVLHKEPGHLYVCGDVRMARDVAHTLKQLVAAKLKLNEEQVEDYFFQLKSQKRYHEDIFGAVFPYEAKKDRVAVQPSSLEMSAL
SMILES,IC50 (Nitric oxide synthase 3),Ratio [1],IC50 [2],IC50 [3],Ratio [4],IC50 [5],ED50 (Mus musculus [6]),MTD (Mus musculus [7]),Ratio [8]
CC1=CC(N)=NCC1C (centres undefined),520 nM,1,510 nM,–,–,–,–,–,–
CC1=CC(N)=NC(C)C1 (centres undefined),240 nM,1.3,180 nM,–,–,–,–,–,–
CC1=CCN=C(N)C1,440 nM,–,–,700 nM,0.6,–,–,–,–
C=CCC1CC(C)=CC(N)=N1 (centres undefined),–,–,–,–,7.2,25 nM,0.16 mg/kg,5 mg/kg,–
CCC1=CC(=N)NCC1,1500 nM,–,–,1200 nM,1.3,–,–,–,–
CC1=CC(N)=NCC1,230 nM,–,–,200 nM,1.2,22 nM,0.16 mg/kg,20 mg/kg,130
CC1=C(C)C(N)=NCC1,320 nM,–,–,310 nM,1,–,–,–,–
CCCC1CC(C)=CC(N)=N1 (centres undefined),580 nM,–,–,60 nM,9.7,100 nM,0.36 mg/kg,5 mg/kg,14
CC1=CC(N)=NCC1(C)C,2100 nM,–,–,420 nM,5,100 nM,0.28 mg/kg,20 mg/kg,71
CC1(C)C=CC(N)=NC1,31000 nM,–,–,2800 nM,11.1,–,–,–,–
CC1=CC(N)=N[C@@H]2CCC[C@H]12,510 nM,–,–,170 nM,3,–,–,–,–
CC1=CC(N)=N[C@@H]2CCCC[C@H]12,7400 nM,–,–,1400 nM,5.3,–,–,–,–
